Compound activity deposited in PubChem by several laboratories.
A selection: hits, their analogues and other compounds. The true share with any hit is near 2.1%.
Autophagy HCS: autophagy modulators in MEF cells, primary screen, imaging, high-content, MEF GFP-LC3 | MEF GFP-LC3 puncta imaging; test concentration mostly 10 µM | calls only at 10 µM (by protocol) | 190,000 compounds, 0.98% hits | AID 463193, 2010;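 active = percentage of spot-positive cells more than 3 SD above its plate mean, without a fluorescence outlier flag or 80% toxicity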;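 also: spot-positive cell cutoff set from DMSO-treated cells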
Insulin prom inh: inhibitors of insulin promoter-driven GFP, primary screen, imaging, TRM-6 cells (human fetal islet line), eGFP reporter, cell count; reporter expression induced with tamoxifen; inhibition, % at 2 µM; 130,000 compounds, 0.9% hits; AID 1273, 2008;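 active = inhibition above the mean plus 3 SD, with well images judged a real hit on visual review, cut at about 60% in these data, passing the limit was not always enough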
Arbovirus inh: antivirals against arbovirus infection, primary screen, cell-based, full library, 10K replicate subset. arbovirus infection cell-based antiviral screen. inhibition, % at 10 µM. 200,000 compounds, 0.37% hits; in the data active = inhibition above about 30%
RBBP9 inh: human RBBP9 inhibitors, primary screen, biochemical, fluorescence polarization, FP-Rh probe, HTS; Serine hydrolase RBBP9 (Homo sapiens), O75884; recombinant RBBP9; AID 1515, 2009; inhibition, % at 7.94 µM; 220,000 compounds, 0.2% hits;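 active = inhibition above the campaign mean of all tested compounds plus 3 SD, cut at about 14% in these data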;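 also: plate controls were DMSO wells with RBBP9 for no effect and wells lacking RBBP9 protein for full effect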
Target sequence (O75884 whole entry, looked up): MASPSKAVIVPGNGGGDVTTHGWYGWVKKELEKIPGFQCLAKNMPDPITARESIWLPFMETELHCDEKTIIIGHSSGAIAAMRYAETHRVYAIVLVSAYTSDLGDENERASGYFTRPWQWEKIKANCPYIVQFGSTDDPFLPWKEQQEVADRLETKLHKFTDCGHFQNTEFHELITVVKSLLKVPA
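Assay system: recombinant human RBBP9; Reagent: Serine-hydrolase probe FP-Rh, 375 nM pre-mixing; Doses: 7.94 µM single dose, 0.794% DMSO; Incubation: 30 min then 45 min, 25 °C; Detection: fluorescence polarization (mP), excitation 525 nm, emission 598 nm; Evaluation: percent inhibition from mP, scaled between DMSO and no-protein wells.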
PKD1 inh: inhibitors of human PKD1 kinase, biochemical, fluorescence polarization | Serine/threonine-protein kinase D1 (Homo sapiens), Q15139 | PKD1 kinase fluorescence polarization assay | inhibition, % (concentration not given with the values) | 200,000 compounds, 0.056% hits | AID 797, 2007; in the data active = inhibition above about 50%
Insulin prom up: insulin promoter activators in MIN6 cells, imaging, high-content screening, mouse beta cells | MIN6 insulin promoter-GFP reporter; active compounds read high | z-score at 5 µM | 190,000 compounds, 0.3% hits | AID 1625, 2009;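 active = z-score above 3 at 5 µM with at least 500 cells counted in the well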
* = called active by the depositor; i = inactive; ? = inconclusive; . = no result given; + = active, no number.

SMILES	Autophagy HCS	Insulin prom inh	Arbovirus inh	RBBP9 inh	PKD1 inh	Insulin prom up
CCCCCCc1cc2cc(C(=O)Nc3ccc(OC)cc3)c(=O)oc2cc1O	+	20	47*	-4	-5	-4.1
O=C(O)c1cc(-c2ccco2)nc2ccc(Br)cc12	i	77*	30	-7	-4	0.23
CCN(CC)CCN(C)c1ccc(N2C(=O)C3CC=CCC3C2=O)cc1[N+](=O)[O-] (stereo not given)	+	36	-6	-2	-6	-0.1
CCN1CCN(C(=O)CCN2C(=O)COc3ccc(C)cc32)CC1	i	-25	2	0	-4	-0.72
CSc1ncccc1C(=O)Nc1ccc(S(=O)(=O)NC2=NCCCCC2)cc1	i	.	2	0	-2	0.43
N#C/C(=C/c1cccs1)c1nc2ccccc2[nH]1	i	75*	-4	-7	-5	-0.2
O=C(O)c1cc(-c2cccs2)nc2cc3c(cc12)OCCO3	i	86*	-4	2	-5	.
CC1=CC2=NC(=O)/C(=C/c3cccs3)C(=N)N2O1	.	.	.	-1	.	0.07
O=[N+]([O-])c1cccc(/C=N\N=C2c3ccccc3-c3ccccc32)c1O	i	11	40*	2	-10	0.57
Cc1cc(C)nc(CCNC(=O)c2cc(COc3ccc(F)cc3F)on2)n1	i	.	4	2	1	-1.1
O=C(CSCc1c(F)cccc1Cl)Nc1cccnc1	+	.	4	-7	-9	-0.41
CCN(CC)c1ccc(/C=C(/C#N)c2nc3ccc(C)cc3[nH]2)c(OC(C)C)c1	+	-245	-12	-7	0	.
CCOc1ccc(Nc2nc(NCC3CCCO3)c3ccccc3n2)cc1 (stereo not given)	+	-40	-36	1	-1	?
N#Cc1ccc(Sc2nc3ccccc3[nH]2)cc1C#N	i	.	7	5	20	0.24
O=c1[nH]c(=O)n(C2CCCCCC2)c(O)c1C=NCc1ccc(F)cc1	i	63	4	-4	-5	-0.89
CC(C)OP(=O)(OC(C)C)C(C)NC(=O)Cc1ccccc1 (stereo not given)	i	82*	19	2	-5	-1.2
O=C(O)CCCN1C(=O)/C(=C/c2ccc(-c3nc4ccccc4s3)o2)SC1=S	i	0	20	2	1	0.77
O=C(C1CCCO1)N1CCN(C(=S)Nc2ccc(F)cc2)CC1 (stereo not given)	i	3	4	0	-12	0.56
CCc1cccc(CC)c1N(COC)C(=O)Cn1nnc2ccccc21	i	-57	4	-1	3	-0.86
COC(=O)c1c(NC(=O)CC2Nc3cc(C)c(C)cc3NC2=O)sc(C)c1C (stereo not given)	i	.	6	-4	0	6.4*
Cn1nc(CC(=O)NCCN2C(=O)CSC2=O)c2ccccc2c1=O	i	.	3	-4	-12	0.62
N=C1/C(=C/c2cccs2)C(=O)N=C2SN=C(SCc3ccccc3)N12	i	27	35*	-12	11	0.13
O=c1c2ccc([N+](=O)[O-])cc2ncn1CCOc1cccc(Br)c1	+	.	6	4	-5	0.51
CCOc1ccc(C(=O)OCCN(CC)CC)cc1	i	80*	7	-8	-2	.
COc1ccc(CNC[C@@H](CCCCN(C)Cc2ccc(OC)cc2)N2C[C@H](c3ccccc3)N(CCc3ccc(Cl)c(Cl)c3)C(=O)C2=O)cc1	+	.	-22	-3	4	?
Cc1ccc(S(=O)(=O)NNC(=S)Nc2cccc(F)c2)cc1	.	.	.	-9	.	-0.37
COc1ccc(OC)c2[nH]c(=O)c(CCNC(=O)c3ccc(Br)o3)cc12	i	86*	-1	-1	-2	-1.1
CCOC(=O)c1c(NC(=O)CSc2ncn[nH]2)sc(C)c1C	i	-38	45*	-3	-7	0.44
N#C/C(=C\c1cc2ccccc2nc1N1CCCCC1)C(N)=O	i	7	35*	-1	-7	0.19
C=CCN(C(=O)C1=NN(C2CCS(=O)(=O)C2)C(=O)CC1)c1nc(-c2ccc([N+](=O)[O-])cc2)cs1 (stereo not given)	+	.	-6	-7	0	-0.12
